Data published in ChEMBL document CHEMBL4373735, “N-alkyl-hydroxybenzoyl anilide hydroxamates as dual inhibitors of HDAC and HSP90, downregulating IFN-γ induced PD-L1 expression” (Eur J Med Chem, 2020).

Key:
[1] = test system: NCI-H1975; assay: cells; format: functional; details: Homo sapiens, NCI-H1975, 48 h
[2] = test system: HCT-116; assay: cells; format: functional; details: Homo sapiens, HCT-116, 48 h
[3] = target: Histone deacetylase; format: cell-based, Homo sapiens; details: hela
[4] = test system: A549; assay: Antiproliferative activity against human A549 cells assessed as cell growth inhibition after 48 hrs by sulforhodamine B assay; format: functional
How it was run: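 Cells seeded at 5000/well overnight; baseline plate fixed with 10% TCA at time of compound addition (T0). Treated with DMSO or graded doses for 48 h, fixed with 10% TCA, stained with 0.4% (w/v) SRB in 1% acetic acid, washed with 1% acetic acid, dye solubilised in 10 mM Trizma base, absorbance at 515 nm. GI50 from T0-corrected growth; at least three independent experiments, SD reported.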

[5] = target: Heat shock protein HSP 90-alpha (Homo sapiens, UniProt P07900); assay: Inhibition of FITC-geldanamycin binding to recombinant human full-length C-terminal His-tagged HSP90alpha expressed in Escherichia coli after 3 hrs by fluorescence polarization assay
[6] = species: Homo sapiens; assay: Selectivity ratio of IC50 for HDAC1 (unknown origin) to IC50 for HDAC6 (unknown origin)
[7] = cells; format: ADME, cell-based; details: Homo sapiens, SC9
[8] = target: Histone deacetylase 1 (Homo sapiens, UniProt Q13547); assay: Inhibition of HDAC1 (unknown origin)
Sequence of Histone deacetylase 1 (Q13547 whole entry): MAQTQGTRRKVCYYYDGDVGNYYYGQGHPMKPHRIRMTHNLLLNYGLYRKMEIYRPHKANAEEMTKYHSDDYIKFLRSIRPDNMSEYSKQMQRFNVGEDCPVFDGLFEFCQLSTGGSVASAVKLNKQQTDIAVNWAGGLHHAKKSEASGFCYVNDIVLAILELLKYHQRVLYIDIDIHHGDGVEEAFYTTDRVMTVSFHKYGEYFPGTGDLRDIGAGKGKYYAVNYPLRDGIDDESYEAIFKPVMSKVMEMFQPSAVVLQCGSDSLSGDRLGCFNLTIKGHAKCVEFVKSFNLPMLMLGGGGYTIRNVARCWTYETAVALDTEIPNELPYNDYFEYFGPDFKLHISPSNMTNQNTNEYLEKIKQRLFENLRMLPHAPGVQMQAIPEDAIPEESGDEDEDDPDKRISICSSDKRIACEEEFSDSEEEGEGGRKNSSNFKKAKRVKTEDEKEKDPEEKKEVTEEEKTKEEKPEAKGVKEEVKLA

For C=CCNC1=C2C[C@@H](C)C[C@H](OC)[C@H](O)[C@@H](C)/C=C(\C)[C@H](OC(N)=O)[C@@H](OC)/C=C\C=C(/C)C(=O)NC(=CC1=O)C2=O (stereo in doubt) [TANESPIMYCIN], the GI50 [1] was 160 nM, the GI50 [2] was 340 nM and the IC50 [3] was over 1000 nM. It also gave a GI50 ([4]; Homo sapiens, A549, 48 h) of 7.5 nM.

CC(C)c1cc(C(=O)N(C)c2ccc(NC(=O)CCCCCC(=O)NO)cc2)c(O)cc1O gave an IC50 [5] of 169 nM, a GI50 [1] of 690 nM and a GI50 [2] of 3780 nM. It also gave an IC50 [3] of 391 nM and a GI50 ([4]; Homo sapiens, A549, 48 h) of 2830 nM.

For O=C(CCCCCCC(=O)Nc1ccc(-c2cn(Cc3ccc(F)cc3)nn2)cc1)NO, the Ratio IC50 [6] was 51.

Work on O=C(CCCCCCC(=O)Nc1ccccc1)NO [VORINOSTAT] yielded an IC50 [5] of over 500 nM and a GI50 [4] of 1020 nM.

Compound CCN(C(=O)c1cc(C(C)C)c(O)cc1O)c1ccc(NC(=O)CCCCCCC(=O)NO)cc1 has an IC50 [5] of 186 nM, a GI50 [1] of 1380 nM and a GI50 [2] of 3560 nM. The IC50 [3] was 462 nM and the GI50 ([4]; Homo sapiens, A549, 48 h) was 5630 nM.

CC(C)c1cc(C(=O)N(C)c2ccc(NC(=O)CCCCCCCCC(=O)NO)cc2)c(O)cc1O gave a GI50 [1] of 210 nM, a GI50 [2] of 590 nM and an IC50 [3] of 672 nM. It also gave a GI50 ([4]; Homo sapiens, A549, 48 h) of 1080 nM.

For CC(C)c1cc(C(=O)Nc2cccc(NC(=O)CCCCCCC(=O)NO)c2)c(O)cc1O, the IC50 [5] was over 1000 nM, the GI50 [1] was over 10000 nM and the GI50 [2] was 6230 nM. The IC50 [3] was 106 nM and the GI50 ([4]; Homo sapiens, A549, 48 h) was over 10000 nM.

Compound CC(C)c1cc(C(=O)N(c2ccc(NC(=O)CCCCCCC(=O)NO)cc2)C(C)C)c(O)cc1O has an IC50 [5] of over 1000 nM, a GI50 [1] of over 10000 nM and a GI50 [2] of over 10000 nM. The IC50 [3] was over 1000 nM and the GI50 ([4]; Homo sapiens, A549, 48 h) was over 10000 nM.

In the case of CC(C)c1cc(C(=O)Nc2ccccc2NC(=O)CCCCCCC(=O)NO)c(O)cc1O, the IC50 [5] is reported as over 1000 nM, the GI50 [1] is reported as over 10000 nM and the GI50 [2] is reported as 4920 nM. It also gave an IC50 [3] of over 1000 nM and a GI50 ([4]; Homo sapiens, A549, 48 h) of over 10000 nM.

Compound CCN(C(=O)c1cc(C(C)C)c(O)cc1O)c1cccc(NC(=O)CCCCCCC(=O)NO)c1 has an IC50 [5] of 146 nM, a GI50 [1] of 940 nM and a GI50 [2] of 1120 nM. It also gave an IC50 [3] of 126 nM and a GI50 ([4]; Homo sapiens, A549, 48 h) of 1590 nM.

Compound CC(C)c1cc(C(=O)Nc2ccc(NC(=O)CCCCCCC(=O)NO)cc2)c(O)cc1O has an IC50 [5] of over 1000 nM, a GI50 [1] of over 10000 nM and a GI50 [2] of 5430 nM. The IC50 [3] was 415 nM and the GI50 ([4]; Homo sapiens, A549, 48 h) was over 10000 nM.

Work on O=C(CCCCC[C@@H](NC(=O)c1ccccc1)C(=O)Nc1ccc2ncccc2c1)NO yielded an IC50 [7] of 90 nM and an IC50 [8] of 3.5 nM.

Work on CC(C)c1cc(C(=O)N(C)c2cccc(NC(=O)CCCCCCC(=O)NO)c2)c(O)cc1O yielded an IC50 [5] of 302 nM, a GI50 [1] of 1660 nM and a GI50 [2] of 1170 nM. It also gave an IC50 [3] of 211 nM and a GI50 ([4]; Homo sapiens, A549, 48 h) of 2300 nM.

Work on O=C(CCCCC[C@@H](NC(=O)c1ccccc1)C(=O)Nc1ccccc1)NO yielded an IC50 [7] of 73 nM and an IC50 [8] of 12.1 nM.
